SIAE inh – inhibitors of human sialic acid acetylesterase SIAE; Q9HAT2; SIAE FP-Rh probe binding, fluorescence polarization; inhibition, % at 9.66 µM; hit rate 0.69% among 370,000; AID 1053197;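 active = inhibition above a cutoff: mean of compounds within the control limits plus 3 SD of those, cut at about 17% in these data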
Target sequence (Q9HAT2 whole entry, looked up): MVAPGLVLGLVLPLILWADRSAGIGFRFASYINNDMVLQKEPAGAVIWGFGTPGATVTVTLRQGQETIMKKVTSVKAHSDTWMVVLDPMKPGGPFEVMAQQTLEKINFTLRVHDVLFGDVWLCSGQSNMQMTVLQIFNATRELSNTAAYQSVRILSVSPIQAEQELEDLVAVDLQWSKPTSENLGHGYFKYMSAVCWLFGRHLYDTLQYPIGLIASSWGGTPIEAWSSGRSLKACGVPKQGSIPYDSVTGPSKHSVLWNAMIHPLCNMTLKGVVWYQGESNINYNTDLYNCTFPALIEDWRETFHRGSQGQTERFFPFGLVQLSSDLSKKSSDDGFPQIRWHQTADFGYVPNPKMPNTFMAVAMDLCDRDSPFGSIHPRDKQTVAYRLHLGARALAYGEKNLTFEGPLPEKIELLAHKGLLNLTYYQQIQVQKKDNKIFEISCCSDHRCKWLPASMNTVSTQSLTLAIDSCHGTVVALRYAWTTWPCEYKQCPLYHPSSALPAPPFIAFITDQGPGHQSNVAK
PAD4 inh – PAD4 (human) enzyme inhibition. Q9UM07. recombinant PAD4, RCA probe fluorescence polarization. inhibition, % at 6.36 µM. hit rate 0.41% among 330,000. AID 485272;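 active = percent inhibition above a cutoff equal to the mean of all tested compounds plus 3 SD, cut at about 15% in these data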
RBBP9 inhibitor – inhibitors of human serine hydrolase RBBP9; O75884; recombinant RBBP9, FP-Rh probe fluorescence polarization; hit rate 0.2% among 220,000; inhibition, % at 7.94 µM;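 active = inhibition above the campaign mean of all tested compounds plus 3 SD, cut at about 14% in these data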
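Test system: recombinant human RBBP9. Quantity: 2.5 µM RBBP9 dispensing solution, before mixing. Detection: FP readout at 525/598 nm. Reagent: Serine-hydrolase probe FP-Rh, 375 nM pre-mixing. Measure: % inhibition. Control set: DMSO-treated enzyme wells and wells lacking RBBP9. Buffer or medium: Tris-NaCl-Pluronic buffer, pH 8.0. Times: preincubation 30 min plus labeling 45 min at 25 °C.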
PRMT1 FP inh – blocks human protein arginine methyltransferase 1 | inhibition, % at 2.79 µM | recombinant PRMT1, activity-based probe fluorescence polarization | hit rate 1.3% among 370,000 | AID 652257 | Q99873;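 active = inhibition above about 21% made by adding two undisclosed values, limit read from the data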
GSTO1 counter – GSTO1 inhibition, counter-screen for RBBP9 inhibitors; P78417; recombinant GSTO1, activity-based probe fluorescence polarization; inhibition, % at 5.96 µM; hit rate 1.1% among 300,000; AID 1974;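 active = inhibition above the campaign mean inhibition plus 3 SD, cut at about 35% in these data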
Target sequence (P78417 whole entry, looked up): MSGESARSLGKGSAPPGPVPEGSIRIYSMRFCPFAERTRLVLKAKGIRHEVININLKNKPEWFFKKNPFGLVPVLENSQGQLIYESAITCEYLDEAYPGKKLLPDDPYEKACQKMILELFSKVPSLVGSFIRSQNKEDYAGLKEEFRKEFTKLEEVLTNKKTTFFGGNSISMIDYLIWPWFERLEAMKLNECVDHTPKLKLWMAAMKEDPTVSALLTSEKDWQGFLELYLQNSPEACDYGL
PRMT1 confirm – PRMT1 (human) inhibition, FP confirmation | shares compounds with PRMT1 FP inh | recombinant His-PRMT1, activity-based probe fluorescence polarization | inhibition, % at 2.79 µM | hit rate 42% among 3,300;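 active = mean inhibition across replicates above the hit cutoff derived for the earlier primary screen, cut at about 22% in these data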
SIAE inh conf – confirmation of human SIAE inhibitors; shares compounds with SIAE inh; SIAE FP-Rh activity-based probe, fluorescence polarization; inhibition, % at 9.66 µM; hit rate 13% among 2,300; AID 1117263;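 active = mean inhibition of the replicates above the hit cutoff set in the primary screen, cut at about 17% in these data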;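 also: inhibitors lower polarization as more probe stays unbound to SIAE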
Of the large screens only hits and unclear results are named; the others gave an inactive call (follow-up assays come after a bar, where shown); ! = a repeat was not active. Shown are actives, neighbours in structure and some others; about 2.7% of the full set was active somewhere.

CC(C)(C)NC(=O)CCN1CCOCC1	none
O=S(=O)(Cc1ccc(Cl)cc1)N1CCCCCC1	none (no result: RBBP9 inhibitor)
CCOC1=CC2=C(C(=O)C(Cl)=CC2=O)[C@@H]2CN(S(=O)(=O)c3ccc(C)cc3)[C@@H](c3ccccc3)[C@H]12	SIAE inh 23, PRMT1 FP inh 50 (no result: PAD4 inh, RBBP9 inhibitor, GSTO1 counter) | PRMT1 confirm 91 | SIAE inh conf 18
O=S1(=O)CCO[C@H]2Cc3ccccc3[C@H]2N1Cc1cccc(Cl)c1	none (no result: RBBP9 inhibitor)
O=C(NCCc1csc(-c2cccnc2)n1)c1ccc(Br)o1	SIAE inh 18 | SIAE inh conf inactive
Oc1c(CN2CCOCC2)cc(-c2ccccc2)cc1CN1CCOCC1	none
CC(C)C[C@H](NS(=O)(=O)c1ccc(Br)cc1)C(=O)O	none
COCCN=C1Sc2nc3c(C)cccc3cc2CN1Cc1ccco1	PRMT1 FP inh 29.4 | PRMT1 confirm inactive
CCN(CC)c1ccc(S(=O)(=O)N2CCOCC2)cc1NC(=O)c1cc(=O)c2ccccc2o1	none
CC(=O)Nc1ccc(C(=O)CN2C(=O)NC3(CCCCCC3)C2=O)c(F)c1	none (no result: RBBP9 inhibitor, GSTO1 counter)
O=C1C=CC(=O)c2c(O)c(N3CCN(CCOCCO)CC3)c(Br)c(O)c21	SIAE inh 24, PRMT1 FP inh 66 (no result: PAD4 inh, RBBP9 inhibitor, GSTO1 counter) | PRMT1 confirm 93 | SIAE inh conf inactive
N=C1S/C(=C\c2ccco2)C(=O)N1c1ccc2c(c1)OCO2	SIAE inh 21 | SIAE inh conf inactive
Nc1c(C(=O)Nc2ccccc2)sc2nc(-c3cccnc3)ccc12	PRMT1 FP inh 40 | PRMT1 confirm inactive
COc1nc(Nc2cccc(F)c2)nc(OC)n1	none (no result: RBBP9 inhibitor)
Cc1ccc(/C=C2/NC(=O)N(Cc3ccccc3)C2=O)o1	PRMT1 FP inh 66 | PRMT1 confirm inactive
C[C@@H]1CCCCO[C@@H](CN(C)Cc2ccc(C(F)(F)F)cc2)[C@@H](C)CN([C@H](C)CO)C(=O)c2cc(N(C)C)ccc2O1	SIAE inh 22 (no result: PAD4 inh, RBBP9 inhibitor, GSTO1 counter) | SIAE inh conf inactive
Cn1cc(C(=O)N2CCc3ccccc32)cn1	SIAE inh 184 | SIAE inh conf inactive
Cc1ccc2nc3c(cc(S(=O)(=O)c4ccccc4)c(=N)n3C3CCCC3)c(=O)n2c1	none (no result: PAD4 inh, RBBP9 inhibitor, GSTO1 counter)
CC(=O)CCC(=O)CNC(=O)CC[C@H]1O[C@@H](n2ccc(=O)[nH]c2=O)[C@H](O)[C@@H]1O	none (no result: PAD4 inh, RBBP9 inhibitor, GSTO1 counter)
O=C(NCc1ccc(Cl)cc1)c1cc2ccccn2n1	SIAE inh 54 | SIAE inh conf inactive
Cc1ccccc1NS(=O)(=O)c1ccc(C(=O)N2CCN(S(=O)(=O)c3ccccc3)CC2)cc1	SIAE inh 19 (no result: RBBP9 inhibitor) | SIAE inh conf inactive
COc1ccc(-c2nc(C(=O)O)cs2)cc1OC	none
Oc1ccc2c(c1)OCC1(O)Cc3cc(O)c(O)cc3C21 (stereo not drawn)	SIAE inh active, PRMT1 FP inh 125 (no result: PAD4 inh, RBBP9 inhibitor, GSTO1 counter) | PRMT1 confirm 119 | SIAE inh conf active
CC(C)c1[nH]nc2c1C(c1cccc(OC(=O)N3CCOCC3)c1)C(C#N)=C(N)O2 (stereo not drawn)	none
Oc1ccc(-c2cn3c(n2)SCC3)cc1	none
CC(C)C1NC2(C(=O)c3ccccc3C2=O)C2C(=O)N(c3ccc(F)cc3)C(=O)C12 (stereo not drawn)	PRMT1 FP inh 33 | PRMT1 confirm 44
COC(=O)CCc1nc2ccccc2nc1OC	none
CC(CCc1ccccc1)NC(=O)COC(=O)c1cccnc1Cl (stereo not drawn)	none (no result: RBBP9 inhibitor, GSTO1 counter)
CCc1ccccc1N1CSC2=C(C#N)C(c3ccccc3F)CC(=O)N2C1 (stereo not drawn)	PRMT1 FP inh 53.6 | PRMT1 confirm 42.5
Oc1ccc(-c2ccccc2F)c2cccnc12	none (no result: PAD4 inh, RBBP9 inhibitor, GSTO1 counter)
Cc1ccc(C(=O)COC(=O)c2cccc(NC(=O)c3ccc([N+](=O)[O-])cc3[N+](=O)[O-])c2)cc1	SIAE inh 21.1 | SIAE inh conf inactive
CCOc1ccc(NC(=O)CN(C)C(=O)c2c(C)nn(-c3ccccc3)c2Cl)cc1OCC	SIAE inh 19 (no result: RBBP9 inhibitor) | SIAE inh conf inactive
C=CCOc1cccc(C2C(C(=O)c3ccc(C)o3)=C(O)C(=O)N2c2nccs2)c1 (stereo not drawn)	PRMT1 FP inh 63 | PRMT1 confirm 38
O=c1[nH][nH]c(=O)c2cc([N+](=O)[O-])ccc12	SIAE inh 18! (no result: RBBP9 inhibitor, GSTO1 counter) | SIAE inh conf inactive
Cc1ccc2cc(C)c(SCC(=O)Nc3cc(C)on3)nc2c1	none (no result: RBBP9 inhibitor)
Cc1ccc(S(=O)(=O)NC(=O)C2(C)CCN2C(=O)C2(c3ccc(Cl)cc3)CC2)cc1 (stereo not drawn)	none (no result: PAD4 inh, RBBP9 inhibitor, GSTO1 counter)
Cc1cc(NC(=O)CSc2nnc(COc3ccccc3)o2)no1	none
O=C(NCc1cccs1)c1ccccc1	none
CCOC(=O)/C=C(\C)Sc1cc(O)c2ccccc2c1O	SIAE inh 18, PRMT1 FP inh 84 (no result: PAD4 inh, GSTO1 counter) | SIAE inh conf inactive
O=c1[nH]c2cc3c(cc2cc1CN(Cc1ccc2c(c1)OCO2)Cc1nnnn1CC1CCCO1)OCO3 (stereo not drawn)	SIAE inh 59 | SIAE inh conf inactive
O=C(O)/C=C/C(=O)Nc1ccc(SC(F)(F)F)cc1	none
COc1ccc(OC)c(CN(CCN2CCOCC2)C(=O)Nc2ccccc2)c1	none
O=C(CSc1nc2[nH]c(=O)cc(O)c2s1)Nc1nncs1	none (no result: PAD4 inh, RBBP9 inhibitor, GSTO1 counter)
COc1ccccc1Cc1c(-c2ccco2)nc2ccc(Br)cn12	PRMT1 FP inh 31.4 (no result: PAD4 inh, RBBP9 inhibitor, GSTO1 counter) | PRMT1 confirm 26.2
COc1cc(C(=O)NCc2nnc(SCC(=O)Nc3nc4ccccc4s3)o2)cc(OC)c1OC	PRMT1 FP inh 65 | PRMT1 confirm inactive
CCC(=O)NC(c1ccc(OC)c(OC)c1)c1cc(Cl)c2cccnc2c1O (stereo not drawn)	SIAE inh 26 (no result: PAD4 inh, GSTO1 counter) | SIAE inh conf inactive
O=C1C(=Cc2ccco2)CCC1=Cc1ccco1	PRMT1 FP inh 53 (no result: PAD4 inh, RBBP9 inhibitor, GSTO1 counter) | PRMT1 confirm 50
COCCN=c1scc(-c2ccccc2)n1/N=C/c1c[nH]c2ccccc12	none
Cc1cccn2c(=O)c(/C=C(\C#N)C(=O)NCc3ccco3)c(N3CCOCC3)nc12	none
O=C(CN1C(=O)CSc2ccccc21)NCCC1=CCCCC1	none
CCN1CCN(C(=S)c2ccc(OC)cc2)CC1	PRMT1 FP inh 48 | PRMT1 confirm 37
COCCN(CC(=O)NC1CCCCC1)C(=O)/C=C/C(=O)c1ccc(OC)cc1O	none (no result: PAD4 inh, GSTO1 counter)
COc1cc(-c2nnc(CSc3nnc(Nc4ccc(Oc5ccccc5)cc4)s3)o2)cc(OC)c1OC	SIAE inh 19 | SIAE inh conf inactive
Cc1cccc(C(=O)NCC(=O)NNC(=O)c2ccccc2O)c1	none (no result: RBBP9 inhibitor)
OCCOCCN1CCN(C2=Nc3ccccc3Sc3ccccc32)CC1	none
CCOC(=O)C1CSc2[nH]c(=O)sc2C1c1ccccc1 (stereo not drawn)	PRMT1 FP inh 31 | PRMT1 confirm inactive

Assay outcomes (PubChem)
